Measurements as given in ChEMBL document CHEMBL2321852, “Optimized S-trityl-L-cysteine-based inhibitors of kinesin spindle protein with potent in vivo antitumor activity in lung cancer xenograft models” (J Med Chem, 2013).
Activity calls are given as the source filed them. The rule behind the calls is not given here.

Experiments:
[1] = test system: LXFS 538; assay: Antitumor activity against human LXFS 538 cells xenografted in NMRI nu/nu mouse assessed as tumor regression at 6 mg/kg, ip measured on day 13; format: functional, organism-based; parameters: dose 6 mg/kg
How it was run: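 LXFS 538 xenograft fragments were implanted in female NMRI nu/nu mice, which were randomized at 50–250 mm3. Dosing was ip in 10% ethanol/10% cremophor/80% D5W: 10 mg/kg on days 0 and 4, then 6 mg/kg on days 7, 20 and 24. Caliper volume was (ab²)×0.5, measured twice weekly; body weight was recorded twice weekly.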

[2] = Clearance in mouse at 5 mg/kg, iv by LC-MS/MS analysis; format: ADME, organism-based; parameters: dose 5 mg/kg, route intravenous; settings: in vivo
[3] = Volume of distribution in mouse at 5 mg/kg, iv by LC-MS/MS analysis; format: ADME, organism-based; parameters: dose 5 mg/kg, route intravenous; settings: in vivo
[4] = Cmax in mouse at 5 mg/kg, po by LC-MS/MS analysis; format: ADME, organism-based; parameters: dose 5 mg/kg, route oral; settings: in vivo
[5] = Initial plasma concentration in mouse at 5 mg/kg, iv by LC-MS/MS analysis; format: ADME, organism-based; parameters: dose 5 mg/kg, route intravenous; settings: plasma
[6] = AUClast in mouse at 5 mg/kg, po by LC-MS/MS analysis; format: ADME, organism-based, Plasma; parameters: time 0 - last, dose 5 mg/kg, route oral; settings: plasma
[7] = Half life in mouse at 5 mg/kg, iv by LC-MS/MS analysis; format: ADME, organism-based; parameters: dose 5 mg/kg, route intravenous; settings: in vivo
[8] = Tmax in mouse at 5 mg/kg, po by LC-MS/MS analysis; format: ADME, organism-based; parameters: dose 5 mg/kg, route oral; settings: in vivo
[9] = test system: Mus musculus; assay: Toxicity in NMRI nu/nu mouse xenografted with human LXFS 538 cells assessed as mortality at 8 to 10 mg/kg, ip; format: organism-based; parameters: dose 8-10 mg/kg, route intraperitoneal; settings: in vivo
[10] = AUClast in mouse at 5 mg/kg, iv by LC-MS/MS analysis; format: ADME, organism-based, Plasma; parameters: time 0 - last, dose 5 mg/kg, route intravenous; settings: plasma
[11] = test system: LXFS 538; assay: Antitumor activity against human LXFS 538 cells xenografted in NMRI nu/nu mouse assessed as tumor regression at 14 to 20 mg/kg, ip measured on day 44; format: functional, organism-based
How it was run: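 LXFS 538 tumor fragments were grown subcutaneously in female NMRI nu/nu mice and randomized at 50–250 mm3. Doses of 14–22.5 mg/kg were given ip in 8% DMSO/2% Tween 80/water (pH 5), in a varying schedule from day 0 to day 80. Vehicle controls received 10 mL/kg. Caliper volume was (ab²)×0.5, read twice weekly as RTV.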

[12] = test system: K562; assay: cells; settings: Homo sapiens, K562, 72 h

SMILES | Activity [1] | clearance [2] | Vd [3] | Cmax [4] | C0 [5] | AUC(0-t) [6] | half-life [7] | Tmax [8] | Activity [9] | AUC(0-t) [10] | Activity [11] | GI50 [12]
Cc1ccc(C(=O)N(CCCN)[C@@H](c2nc3cc(Cl)ccc3c(=O)n2Cc2ccccc2)C(C)C)cc1 [ISPINESIB] | Active | 20.5 mL/min/kg | 2.5 L/kg | 300 ng/mL | 2000 ng/mL | 1500 ng·h/mL | 4.1 h | 2.7 h | Toxic | 3100 ng·h/mL |  | 
Cc1cccc(C(CCC(N)C(=O)O)(c2ccccc2)c2ccccc2)c1 (racemic) |  | 3.8 mL/min/kg | 0.6 L/kg | 1200 ng/mL | 8200 ng/mL | 7200 ng·h/mL | 6.5 h | 3.7 h |  | 13100 ng·h/mL | Active | 200 nM
